Experimental findings from ChEMBL document CHEMBL1124809, “Synthesis and biological evaluation of analogues of Pro-Leu-Gly-NH2 modified at the leucyl residue” (J Med Chem, 1990) are described below.

Activity calls are given as the source filed them. No cut-off for these calls is given here. Where a SMILES comes first, the peptide text is derived from it. [ ]: non-standard residue; d: D form. Phe(4-NO2) = N[C@@H](Cc1ccc([N+](=O)[O-])cc1)C(=O)O; Phg = N[C@H](C(=O)O)c1ccccc1; Nle = CCCC[C@H](N)C(=O)O; Nva = CCC[C@H](N)C(=O)O; Abu = CC[C@H](N)C(=O)O

Assay [1] deals with D(2) dopamine receptor (Bos taurus) (UniProt P20288). Nature of the assay: Ability to enhance the binding of [3H]ADTN to dopamine receptor D2 isolated from bovine striatal membranes; inactive. In short, it runs like this: (§1)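 Membranes from freshly dissected bovine caudate, homogenized in 50 mM Tris-HCl/1 mM EDTA pH 7.4, centrifuged twice at 27000g. Resuspended in Tris-HCl with ascorbate, MnCl2, DTT, PMSF, soybean trypsin inhibitor and bacitracin. 0.2–0.3 mg protein incubated with 8 nM [3H]ADTN ± peptide (10⁻¹²–10⁻⁴ M) for 10 min at 37 °C in triplicate. GF/B filtration, scintillation counting, % increase in specific binding over control.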

For assay [2] the target is unchanged. As to the kind of experiment: Ability to enhance the binding of [3H]-ADTN to Dopamine receptor D2 isolated from bovine caudate membranes at 1 uM concentration. An outline of the steps:
as §1

Assay [3] has the same target. Nature of the assay: Ability to stimulate the binding of [3H]ADTN to Dopamine receptor D2 isolated from bovine striatal membranes at 1 uM concentration. In short, it runs like this:
as §1

For assay [4] the target is unchanged. As to the kind of experiment: Ability to enhance the binding of [3H]ADTN to Dopamine receptor D2 isolated from bovine striatal membranes; maximum effect at 0.1 uM. In short, it runs like this: as §1

D(2) dopamine receptor (Bos taurus), sequence (P20288 whole entry): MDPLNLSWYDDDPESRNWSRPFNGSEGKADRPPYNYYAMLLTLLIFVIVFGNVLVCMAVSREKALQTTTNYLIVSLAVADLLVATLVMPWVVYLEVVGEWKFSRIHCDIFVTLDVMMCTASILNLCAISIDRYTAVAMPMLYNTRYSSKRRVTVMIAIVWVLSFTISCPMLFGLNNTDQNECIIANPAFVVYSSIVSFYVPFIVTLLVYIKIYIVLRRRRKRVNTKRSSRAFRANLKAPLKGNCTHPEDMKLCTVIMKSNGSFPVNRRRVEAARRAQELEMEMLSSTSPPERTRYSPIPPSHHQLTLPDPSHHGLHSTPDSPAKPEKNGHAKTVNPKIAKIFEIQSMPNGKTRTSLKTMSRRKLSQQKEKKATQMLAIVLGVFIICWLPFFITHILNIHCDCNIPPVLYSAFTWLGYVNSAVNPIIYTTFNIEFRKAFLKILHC

For `CC[C@H](C)[C@H](NC(=O)[C@@H]1CCCN1)C(=O)NCC(N)=O` (H-Pro-Ile-Gly-NH2), the result in assay [1] was inactive.
`CC(C)C[C@H](NC(=O)[C@@H]1CCCN1)C(=O)NCC(N)=O` (H-Pro-Leu-Gly-NH2): in assay [2], the Stimulation was determined as 27%.
With `CCC[C@H](NC(=O)[C@@H]1CCCN1)C(=O)NCC(N)=O` (H-Pro-[Nva]-Gly-NH2), the result in assay [1] was inactive.
`CC[C@H](NC(=O)[C@@H]1CCCN1)C(=O)NCC(N)=O` (H-Pro-[Abu]-Gly-NH2): in assay [1], the outcome was inactive.
As to `NC(=O)CNC(=O)[C@H](CCc1ccccc1)NC(=O)[C@@H]1CCCN1`, in assay [1], the outcome was inactive.
For the compound `NC(=O)CNC(=O)[C@H](Cc1ccccc1)NC(=O)[C@@H]1CCCN1` (H-Pro-Phe-Gly-NH2), the Stimulation in assay [3] worked out at 31%.
On to `NC(=O)CNC(=O)[C@H](CCc1ccccc1)NC(=O)[C@H]1CCCN1`, for which the result in assay [1] was inactive.
As for `NC(=O)CNC(=O)[C@H](Cc1ccc([N+](=O)[O-])cc1)NC(=O)[C@@H]1CCCN1` (H-Pro-[Phe(4-NO2)]-Gly-NH2), the outcome in assay [1] was inactive.
As to `CCCC[C@H](NC(=O)[C@@H]1CCCN1)C(=O)NCC(N)=O` (H-Pro-[Nle]-Gly-NH2), the result in assay [4] was Active.
Turning to `NC(=O)CNC(=O)[C@@H](NC(=O)[C@@H]1CCCN1)c1ccccc1` (H-Pro-[Phg]-Gly-NH2), the result in assay [1] was inactive.
On to `COc1ccc(C[C@H](NC(=O)[C@@H]2CCCN2)C(=O)NCC(N)=O)cc1` (H-Pro-Tyr(Me)-Gly-NH2), for which the result in assay [1] was inactive.
